Experimental data gathered from unrelated publications.
Each line is one published result; the experiments were not run side by side.

| SMILES | target or system | test | system | setting | measurement | result |
| --- | --- | --- | --- | --- | --- | --- |
| C[C@]1(O)CCCN(c2nc(Nc3ccc(S(=O)(=O)N[C@H]4CC[C@H](CN5CCN(c6ccc(C7CCC(=O)NC7=O)c(F)c6)CC5)CC4)cc3F)ncc2C(F)(F)F)C1 (some centres unmarked) |  |  | rat, plasma | oral, 10 mg/kg | bioavailability | 24% |
| NCc1cc2c(cc1F)C(=O)N(C1CCC(=O)NC1=O)C2 (centres unmarked) |  |  | male cynomolgus monkey, plasma | oral, 0.3 mg/kg | half-life | 2.2 h |
| CC[C@H](C)[C@H](NC(=O)[C@@H]1CCCN1C(=O)CNC(=O)[C@H](Cc1ccccc1)NC(=O)[C@H](CC(N)=O)NC(=O)[C@H](CC(N)=O)NC(=O)[C@H](CO)NC(=O)[C@H](CO)NC(=O)[C@H](Cc1c[nH]cn1)NC(=O)[C@H](CCCNC(=N)N)NC(=O)[C@H](CC(C)C)NC(=O)[C@H](Cc1ccccc1)NC(=O)[C@H](CCC(=O)O)NC(=O)[C@H](C)NC(=O)[C@H](CC(C)C)NC(=O)[C@H](CCCNC(=N)N)NC(=O)[C@H](CCC(N)=O)NC(=O)[C@@H](NC(=O)[C@H](C)NC(=O)[C@@H]1CSSC[C@H](NC(=O)[C@H](CCCCN)NC(=O)CC[C@H](NC(=O)CCCCCCCCCCCCCCCCCCC(=O)O)C(=O)O)C(=O)N[C@@H](CC(N)=O)C(=O)N[C@@H]([C@@H](C)O)C(=O)N[C@@H](C)C(=O)N[C@@H]([C@@H](C)O)C(=O)N1)[C@@H](C)O)C(=O)N[C@@H](CC(C)C)C(=O)N1CCC[C@H]1C(=O)N1CCC[C@H]1C(=O)N[C@H](C(=O)N[C@@H](CC(N)=O)C(=O)N[C@H](C(=O)NCC(=O)N[C@@H](CO)C(=O)N[C@@H](CC(N)=O)C(=O)N[C@H](C(=O)N1CCC[C@H]1C(N)=O)[C@@H](C)O)C(C)C)[C@@H](C)O |  |  | cynomolgus monkey, plasma | subcutaneous, 20 nmol/kg, single dose | half-life | 62 h |
| COc1nc(-c2cccc(-c3ccccc3)c2C)ccc1CNCCNC(=O)CCCCCCCCCCC(=O)N1CCN(CCNC(=O)c2cc3c(=O)n4cccc(C)c4nc3n(CCc3cccs3)c2=N)CC1 |  |  | male Sprague-Dawley rat, plasma | intraperitoneal, 4 mg/kg | Cmax | 300 ng/mL |
| Cc1c(C)c2c(c(C)c1O)CCC(C)(COc1ccc(CC3SC(=O)NC3=O)cc1)O2 (centres unmarked) | THLE-2 | cell growth or viability, MTT |  | 100 µM, 72 h | viability | 9% |
| C[C@H]1Oc2cc(cnc2N)-c2c(nn(C)c2C#N)CN(C)C(=O)c2ccc(F)cc21 |  |  | male Sprague-Dawley rat, plasma | oral, 50 mg/kg, single dose | Cmax | 2480 ng/mL |
| CC(=O)Nc1ccc(O)cc1 | THLE-2 | cell growth or viability, MTT |  | 100 µM, 72 h | viability | 29.1% |
| CNS(=O)(=O)c1ccc(Nc2ncc3cc(Cl)c(=O)n(C4CCCC4)c3n2)c(C)c1 |  |  | rat, plasma | oral, 10 mg/kg | bioavailability | 3% |
